Test results from ChEMBL document CHEMBL5346918, “Design, synthesis and biological evaluation of Nucleosidic CD99 inhibitors that selectively reduce Ewing sarcoma viability” (Eur J Med Chem, 2023).
pIC50, pKd: −log10 of the molar value. Activity calls are given as the source filed them. The calls are words filed in the database; no cut-off is given here.

Columns and labels:
[1] = tested on: HOS; experiment: Cytotoxicity against human HOS cells assessed as reduction in cell viability incubated for 48 hrs by CellTiter-Blue reagent based […]; format: functional
Method in brief: (§1)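 Cells grown in their own media at 37 °C, 5% CO2, mycoplasma-tested. At 60–80% confluency, treated 48 h with a range of concentrations made in medium. CellTiter-Blue added for 3–5 h at 37 °C, fluorescence read at ex 560/em 590 nm. IC50 from nonlinear regression (log(inhibitor) vs normalized response); mean ± SD of duplicate or triplicate determinations.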

[2] = Cytotoxicity against human SK-ES cells assessed as reduction in cell viability incubated for 48 hrs by CellTiter-Blue reagent based […] assay; format: functional; method in brief: as §1
[3] = tested on: TC-32; experiment: Inhibition of DNA synthesis in human TC-32 cells assessed as induction of DNA damage by measuring gammaH2AX phosphorylation at 20 to 80 uM incubated for 6 hrs by western blot analysis; format: toxicity, cell-based; settings: tc-32, 6 h, dose 20-80 µM
Method in brief: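 TC-32 cells treated 6 h at 20, 40 or 80 μM. Total lysates immunoblotted for H2A.X and Ser139-phosphorylated γH2A.X. Actin used as loading control and for normalization. Bands quantified by densitometry.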

[4] = tested on: TC-32; experiment: Induction of apoptosis in human TC-32 cells assessed as increase in hypodiploid subG1 population at 10 to 40 uM incubated for 48 hrs by propidium iodide staining based flow cytometry; format: functional, cell-based; settings: dose 10-40 µM
Method in brief: (§2)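 Treatment same as the apoptosis blots (48 h; 0.1–0.4 μM or 10–40 μM). Adherent cells trypsinized and pooled with floating cells, then washed in PBS. Fixed in ice-cold 70% ethanol 1 h on ice, rehydrated, RNase A 100 μg/mL. Stained with propidium iodide at 50 μg/mL final for 1 h on ice. Sub-G1 fraction read by flow cytometry.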

[5] = molecular target: T1, CD99 antigen (Homo sapiens, UniProt P14209); experiment: Binding affinity to N-terminal biotin-tagged recombinant human CD99 extracellular domain (23 to 122 residues) expressed in Escherichia coli BL21(DE3) by surface plasmon resonance analysis
T1 sequence (P14209 whole entry): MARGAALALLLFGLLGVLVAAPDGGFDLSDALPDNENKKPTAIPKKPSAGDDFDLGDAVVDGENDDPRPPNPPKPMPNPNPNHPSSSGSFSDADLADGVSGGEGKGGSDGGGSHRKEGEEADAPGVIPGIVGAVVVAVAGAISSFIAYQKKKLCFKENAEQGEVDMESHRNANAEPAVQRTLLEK
Method in brief: (§3)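 Bacterially expressed recombinant CD99 extracellular domain amine-coupled to CM5 chip (10 mM sodium acetate pH 4.0, ~3500 RU). Analytes injected at various concentrations in PBS-P pH 7.4 + 1% DMSO at 50 μL/min. Contact time 60 s, dissociation 300 s, regeneration with 15 s H3PO4 pulse. Duplicate injections; sensorgrams fitted to 1:1 kinetic model.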

[6] = tested on: A549; experiment: Cytotoxicity against human A549 cells assessed as reduction in cell viability incubated for 48 hrs by CellTiter-Blue reagent based […] assay; format: functional; settings: A549, 48 h
[7] = Cytotoxicity against human COG-E-352 cells assessed as reduction in cell viability incubated for 48 hrs by CellTiter-Blue reagent based […] assay; format: functional; settings: COG-E-352, 48 h; method in brief: as §1
[8] = Cytotoxicity against human MHH-ES cells assessed as reduction in cell viability incubated for 48 hrs by CellTiter-Blue reagent based […] assay; format: functional
[9] = Cytotoxicity against human STA-ET-7.2 cells assessed as reduction in cell viability incubated for 48 hrs by CellTiter-Blue reagent based […] assay; format: functional; settings: STA-ET-7.2, 48 h
[10] = Cytotoxicity against human TC71 cells assessed as reduction in cell viability incubated for 48 hrs by CellTiter-Blue reagent based […] assay; format: functional; settings: TC-71, 48 h
Method in brief: (§4)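 Cells seeded and grown to 60–80% confluency (usually 18–24 h), then treated 48 h with a range of concentrations prepared in each line's medium. CellTiter-Blue reagent added at the end of treatment and incubated 3–5 h at 37 °C, 5% CO₂. Fluorescence read at 560 nm excitation and 590 nm emission. IC50 from nonlinear regression, log(inhibitor) vs. normalized response.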

[11] = tested on: HeLa; experiment: Cytotoxicity against human HeLa cells assessed as reduction in cell viability incubated for 48 hrs by CellTiter-Blue reagent based […] assay; format: functional; method in brief: as §1
[12] = tested on: U2OS; experiment: Induction of apoptosis in human U2OS cells assessed as caspase-3 cleavage at 10 to 40 uM incubated for 48 hrs by western blot analysis; format: functional, cell-based; settings: dose 10-40 µM
Method in brief: (§5)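 Cells treated 48 h with three concentrations per agent (0.1, 0.2 or 0.4 μM for one; 10, 20 or 40 μM for another). Total cell lysates immunoblotted for PARP and caspase 3 and their cleaved products. Actin used as loading control and for normalization. ECL signal imaged on PVDF, bands quantified by densitometry.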

[13] = tested on: A 172; experiment: Cytotoxicity against human A-172 cells assessed as reduction in cell viability incubated for 48 hrs by CellTiter-Blue reagent based […] assay; format: functional; settings: A 172, 48 h; method in brief: as §1
[14] = tested on: TC-32; experiment: Induction of apoptosis in human TC-32 cells assessed as PARP cleavage at 10 to 40 uM incubated for 48 hrs by western blot analysis; format: functional, cell-based; settings: dose 10-40 µM; method in brief: as §5
[15] = tested on: SAOS-2; experiment: Cytotoxicity against human SAOS-2 cells assessed as reduction in cell viability incubated for 48 hrs by CellTiter-Blue reagent based […] assay; format: functional; settings: SAOS-2, 48 h; method in brief: as §4
[16] = tested on: TC-32; experiment: Induction of apoptosis in human TC-32 cells assessed as caspase-3 cleavage at 10 to 40 uM incubated for 48 hrs by western blot analysis; format: functional, cell-based; settings: dose 10-40 µM; method in brief: as §5
[17] = tested on: 143B; experiment: Cytotoxicity against human 143B cells assessed as reduction in cell viability incubated for 48 hrs by CellTiter-Blue reagent based […] assay; format: functional; method in brief: as §1
[18] = tested on: U2OS; experiment: Induction of apoptosis in human U2OS cells assessed as increase in hypodiploid subG1 population at 10 to 40 uM incubated for 48 hrs by propidium iodide staining based flow cytometry; format: functional, cell-based; settings: dose 10-40 µM; method in brief: as §2
[19] = tested on: U2OS; experiment: Induction of apoptosis in human U2OS cells assessed as PARP cleavage at 10 to 40 uM incubated for 48 hrs by western blot analysis; format: functional, cell-based; settings: dose 10-40 µM; method in brief: as §5
[20] = tested on: PC-3; experiment: Cytotoxicity against human PC-3 cells assessed as reduction in cell viability incubated for 48 hrs by CellTiter-Blue reagent based […] assay; format: functional; settings: PC-3, 48 h; method in brief: as §1
[21] = tested on: U-87 MG; experiment: Cytotoxicity against human U-87 MG cells assessed as reduction in cell viability incubated for 48 hrs by CellTiter-Blue reagent based […] assay; format: functional, U-87MG ATCC; method in brief: as §1
[22] = Cytotoxicity against human HEK293 cells assessed as reduction in cell viability incubated for 48 hrs by CellTiter-Blue reagent based […] assay; format: toxicity; method in brief: as §1
[23] = Cytotoxicity against human MG-63.3 cells assessed as reduction in cell viability incubated for 48 hrs by CellTiter-Blue reagent based […] assay; format: functional; settings: MG-63.3, 48 h; method in brief: as §1
[24] = tested on: U2OS; experiment: Cytotoxicity against human U2OS cells assessed as reduction in cell viability incubated for 48 hrs by CellTiter-Blue reagent based […] assay; format: functional; method in brief: as §4
[25] = tested on: TC-32; experiment: Cytotoxicity against human TC-32 cells assessed as reduction in cell viability incubated for 48 hrs by CellTiter-Blue reagent based […] assay; format: functional; settings: TC-32, 48 h; method in brief: as §4
[26] = molecular target: T1, CD99 antigen; experiment: Binding affinity to N-terminal biotin-tagged recombinant human CD99 extracellular domain (23 to 122 residues) expressed in Escherichia coli BL21(DE3) assessed as dissociation rate constant by surface plasmon resonance analysis; method in brief: as §3
[27] = tested on: SJRH30; experiment: Cytotoxicity against human Rh30 cells assessed as reduction in cell viability incubated for 48 hrs by CellTiter-Blue reagent based […] assay; format: functional; settings: SJRH30, 48 h
[28] = tested on: RD; experiment: Cytotoxicity against human RD cells assessed as reduction in cell viability incubated for 48 hrs by CellTiter-Blue reagent based […] assay; format: functional; method in brief: as §1
[29] = Cytotoxicity against human A4573 cells assessed as reduction in cell viability incubated for 48 hrs by CellTiter-Blue reagent based […] assay; format: functional; settings: A4573, 48 h; method in brief: as §4
[30] = molecular target: T2, CD99 antigen (Homo sapiens) (UniProt P14209); experiment: Binding affinity to N-terminal biotin-tagged recombinant human CD99 extracellular domain (23 to 122 residues) expressed in Escherichia coli BL21(DE3) assessed as association rate constant by surface plasmon resonance analysis; method in brief: as §3
T2 sequence (whole entry): T1 sequence (P14209 whole entry)

[31] = tested on: TC-32; experiment: Induction of apoptosis in human TC-32 cells assessed as PARP cleavage at 4 to 16 uM incubated for 48 hrs by western blot analysis; format: functional, cell-based; settings: dose 4-16 µM
Method in brief: (§6)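 TC-32 cells treated 48 h at 4, 8 or 16 μM; total lysates immunoblotted for cleaved PARP and cleaved caspase 3, actin as loading and normalization control; ECL imaging with densitometry.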

[32] = molecular target: T2, CD99 antigen (Homo sapiens); experiment: Binding affinity to CD99 in human TC71 cells assessed as protein stabilization at 80 uM incubated for 30 mins and measured at 51 to 99 degC by CETSA analysis; format: cell-based
Method in brief: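 TC-71 cell lysate mixed with compound at 80 μM final, aliquots heated at various temperatures; thermally stable CD99 remaining in solution detected by western blot with anti-CD99 antibody and quantified by densitometry relative to untreated lysate.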

[33] = tested on: U2OS; experiment: Induction of apoptosis in human U2OS cells assessed as increase in hypodiploid subG1 population at 4 to 16 uM incubated for 48 hrs by propidium iodide staining based flow cytometry; format: functional, cell-based; settings: dose 4-16 µM
Method in brief: (§7)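 Cells treated 48 h at 4, 8 or 16 μM, then adherent and floating cells pooled, fixed in ice-cold 70% ethanol 1 h, treated with RNase A 100 μg/mL, stained with propidium iodide 50 μg/mL for 1 h on ice. Sub-G1 fraction measured by flow cytometry.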

[34] = tested on: U2OS; experiment: Induction of apoptosis in human U2OS cells assessed as PARP cleavage at 4 to 16 uM incubated for 48 hrs by western blot analysis; format: functional, cell-based; settings: dose 4-16 µM
Method in brief: (§8)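 U-2 OS cells treated 48 h at 4, 8 or 16 μM; total lysates immunoblotted for cleaved PARP and cleaved caspase 3, actin as loading and normalization control.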

[35] = tested on: TC-32; experiment: Induction of apoptosis in human TC-32 cells assessed as increase in hypodiploid subG1 population at 4 to 16 uM incubated for 48 hrs by propidium iodide staining based flow cytometry; format: functional, cell-based; settings: dose 4-16 µM; method in brief: as §7
[36] = tested on: TC-32; experiment: Induction of apoptosis in human TC-32 cells assessed as caspase-3 cleavage at 4 to 16 uM incubated for 48 hrs by western blot analysis; format: functional, cell-based; settings: dose 4-16 µM; method in brief: as §6
[37] = tested on: U2OS; experiment: Induction of apoptosis in human U2OS cells assessed as caspase-3 cleavage at 4 to 16 uM incubated for 48 hrs by western blot analysis; format: functional, cell-based; settings: dose 4-16 µM; method in brief: as §8

Row | SMILES | pIC50 [1] | pIC50 [2] | pKd [5] | pIC50 [6] | pIC50 [7] | pIC50 [8] | pIC50 [9] | pIC50 [10] | pIC50 [11] | pIC50 [13] | pIC50 [15] | pIC50 [17] | pIC50 [20] | pIC50 [21] | IC50 at 48 h [22] [µM] | pIC50 [23] | pIC50 [24] | pIC50 [25] | Kd [26] | pIC50 [27] | also measured
1 | Nc1nc(-c2cccnc2)nc2c1ncn2[C@@H]1O[C@H](CO)[C@@H](O)[C@@H]1F | < 3.40 | 4.22 | 5.74 | < 3.40 | 4.22 | 4.22 | 4.22 | 4.70 | < 3.40 | < 3.40 | ≤ 3.40 | < 3.43 | < 3.40 | < 3.40 | > 368 | < 3.43 | ≤ 3.40 | 4.23 | 598.2 10^-6/s | < 3.43 | Activity [3]: Non-Toxic; Activity [4]: Active; Activity [12]: inactive; Activity [14]: Active; Activity [16]: Active; Activity [18]: inactive; Activity [19]: inactive; pIC50 [28]: < 3.40; pIC50 [29]: 4.35; Ka [30]: 335 M⁻¹ s⁻¹
2 | Nc1nc(Cl)nc2c1ncn2[C@@H]1O[C@H](COC(C(=O)O)C(=O)O)[C@@H](O)[C@@H]1F | < 3.40 | 4.57 | 5.82 | < 3.40 | 4.57 | 4.57 | 4.57 | 5.29 | < 3.40 | < 3.47 | ≤ 3.40 | < 3.47 | < 3.40 | < 3.40 | > 341 | < 3.47 | ≤ 3.40 | 4.57 | 2467 10^-6/s | < 3.47 | Activity [31]: Active; Activity [32]: Active; Activity [33]: inactive; Activity [34]: inactive; Activity [35]: Active; pIC50 [28]: < 3.40; Activity [36]: Active; pIC50 [29]: 4.57; Activity [37]: inactive; Ka [30]: 1700 M⁻¹ s⁻¹
